Test results from ChEMBL document CHEMBL4219118, “Cathepsin B inhibitors: Further exploration of the nitroxoline core” (Bioorg Med Chem Lett, 2018).

Columns and labels:
Cathepsin B [1] = target: T1, Cathepsin B (Homo sapiens, UniProt P07858); assay: Inhibition of recombinant human cathepsin B endopeptidase activity assessed as inhibitory constant for enzyme-substrate-inhibitor complex using Z-Arg-Arg-AMC as substrate in presence of pH 6 phosphate buffer by fluorescence assay
Cathepsin B [2] = target: T1, Cathepsin B; assay: Inhibition of recombinant human cathepsin B endopeptidase activity assessed as inhibitory constant for enzyme-inhibitor complex using Z-Arg-Arg-AMC as substrate in presence of pH 4.5 acetate buffer by fluorescence assay
Summary of the method: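 Recombinant cathepsin B endopeptidase activity assayed with the small substrate Z-Arg-Arg-AMC at pH 4.5. Acidic conditions chosen to shift the enzyme toward the closed (exopeptidase) conformation. Ki reported.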

Cathepsin B [3] = target: T1, Cathepsin B; assay: Inhibition of recombinant human cathepsin B exopeptidase activity assessed as inhibitory constant for enzyme-inhibitor complex using Abz-Gly-Ile-Val-Arg-Ala-Lys(Dnp)-OH as substrate in presence of pH 5 acetate buffer by fluorescence assay
Cathepsin B [4] = target: T1, Cathepsin B; assay: Inhibition of recombinant human cathepsin B exopeptidase activity assessed as inhibitory constant for enzyme-substrate-inhibitor complex using Abz-Gly-Ile-Val-Arg-Ala-Lys(Dnp)-OH as substrate in presence of pH 5 acetate buffer by fluorescence assay
Cathepsin B [5] = target: T1, Cathepsin B; assay: Non-competitive inhibition of recombinant human cathepsin B endopeptidase activity assessed as inhibitory constant for enzyme-substrate-inhibitor complex using Z-Arg-Arg-AMC as substrate in presence of pH 6 phosphate buffer by fluorescence assay
Cathepsin B [6] = target: T1, Cathepsin B; assay: Non-competitive inhibition of recombinant human cathepsin B endopeptidase activity assessed as inhibitory constant for enzyme-inhibitor complex using Z-Arg-Arg-AMC as substrate in presence of pH 6 phosphate buffer by fluorescence assay
Cathepsin B [7] = target: T1, Cathepsin B; assay: Non-competitive inhibition of recombinant human cathepsin B exopeptidase activity assessed as inhibitory constant for enzyme-substrate-inhibitor complex using Abz-Gly-Ile-Val-Arg-Ala-Lys(Dnp)-OH as substrate in presence of pH 5 acetate buffer by fluorescence assay
Cathepsin B [8] = target: T1, Cathepsin B; assay: Non-competitive inhibition of recombinant human cathepsin B exopeptidase activity assessed as inhibitory constant for enzyme-inhibitor complex using Abz-Gly-Ile-Val-Arg-Ala-Lys(Dnp)-OH as substrate in presence of pH 5 acetate buffer by fluorescence assay

Structure (SMILES) | Ki (Cathepsin B [1]) | Ki (Cathepsin B [2]) | Ki (Cathepsin B [3]) | Ki (Cathepsin B [4]) | Ki (Cathepsin B [5]) | Ki (Cathepsin B [6]) | Ki (Cathepsin B [7]) | Ki (Cathepsin B [8])
N#Cc1ccc(-c2ccc([N+](=O)[O-])c3cccnc23)cc1 | Not Active | Not Active | Not Active | Not Active |  |  |  | 
O=[N+]([O-])c1ccc(-c2cc3ccccc3s2)c2ncccc12 | Not Active | Not Active | Not Active | Not Active |  |  |  | 
O=C(O)c1ccc([N+](=O)[O-])c2cccnc12 | Not Active | Not Active | Not Active | Not Active |  |  |  | 
N#CCNCc1cc([N+](=O)[O-])ccc1O | Not Active | Not Active | Not Active | Not Active |  |  |  | 
N#Cc1ccc([N+](=O)[O-])c2cccnc12 | Not Active | Not Active | Not Active | Not Active |  |  |  | 
O=C(NCC1CCN(Cc2nc3ccccc3s2)CC1)c1cc([N+](=O)[O-])c2cccnc2c1O | Not Active | Not Active | Not Active | Not Active |  |  |  | 
CC(=O)c1ccc(-c2ccc(-c3ccc([N+](=O)[O-])c4cccnc34)s2)cc1 | Not Active | Not Active | Not Active | Not Active |  |  |  | 
Cc1ccc(-c2ccc([N+](=O)[O-])c3cccnc23)cc1 | Not Active | Not Active | Not Active | Not Active |  |  |  | 
COCCN(CC1CCN(Cc2nc3ccccc3o2)CC1)C(=O)c1cc([N+](=O)[O-])c2cccnc2c1O | Not Active | Not Active | Not Active | Not Active |  |  |  | 
O=[N+]([O-])c1ccc(Br)c2ncccc12 | Not Active | Not Active | Not Active | Not Active |  |  |  | 
Cc1ccc2c([N+](=O)[O-])cc([N+](=O)[O-])c(O)c2n1 | Not Active | Not Active | Not Active | Not Active |  |  |  | 
CC(=O)c1ccc(-c2c(-c3ccc([N+](=O)[O-])c4cccnc34)oc3ccccc23)cc1 | Not Active | Not Active | Not Active | Not Active |  |  |  | 
O=C(O)c1ccc2c([N+](=O)[O-])ccc(O)c2n1 |  |  |  |  | 139 µM | 139 µM | 240 µM | 240 µM
Cc1ccc(-c2ccc([N+](=O)[O-])c3cccnc23)s1 | Not Active | Not Active | Not Active | Not Active |  |  |  | 
NC(=O)c1ccc([N+](=O)[O-])c2cccnc12 | Not Active | Not Active | Not Active | Not Active |  |  |  | 
CN(CC#N)Cc1cc([N+](=O)[O-])ccc1O | Not Active | Not Active | Not Active | Not Active |  |  |  | 
O=[N+]([O-])c1ccc(-c2ccoc2)c2ncccc12 | Not Active | Not Active | Not Active | Not Active |  |  |  | 
N#CCN(Cc1ccccc1)C(=O)c1cc([N+](=O)[O-])ccc1O |  |  |  |  | 342 µM | 342 µM | 96 µM | 96 µM
O=C(c1cc([N+](=O)[O-])ccc1O)N1CCOCC1 |  |  |  |  | 237 µM | 237 µM | 176 µM | 176 µM
CC1CCN(C(=O)c2cc([N+](=O)[O-])ccc2O)CC1 | Not Active | Not Active | Not Active | Not Active |  |  |  | 
Cc1cccc(-c2ccc([N+](=O)[O-])c3cccnc23)c1 | Not Active | Not Active | Not Active | Not Active |  |  |  | 
O=[N+]([O-])c1ccc(O)c(CN2CCOCC2)c1 |  |  |  |  | 212 µM | 212 µM | 97 µM | 97 µM
O=C(c1cc([N+](=O)[O-])c2cccnc2c1O)N1CCOCC1 |  |  |  |  | 136 µM | 136 µM | 122 µM | 122 µM
O=C(NCC1CCN(C2Cc3ccccc3C2)CC1)c1cc([N+](=O)[O-])c2cccnc2c1O | Not Active | Not Active | Not Active | Not Active |  |  |  | 
CC1CCN(Cc2cc([N+](=O)[O-])ccc2O)CC1 | Not Active | Not Active | Not Active | Not Active |  |  |  | 
O=[N+]([O-])c1ccc(-c2occc2-c2ccc([N+](=O)[O-])c3cccnc23)cc1 | Not Active | Not Active | Not Active | Not Active |  |  |  | 
CN(CC#N)C(=O)c1cc([N+](=O)[O-])ccc1O | Not Active | Not Active | Not Active | Not Active |  |  |  | 
O=[N+]([O-])c1cccc(-c2ccc([N+](=O)[O-])c3cccnc23)c1 | Not Active | Not Active | Not Active | Not Active |  |  |  | 

The next lines start with the values.

Ki (Cathepsin B [1]) | Ki (Cathepsin B [2]) | Ki (Cathepsin B [3]) | Ki (Cathepsin B [4]) | Ki (Cathepsin B [5]) | Ki (Cathepsin B [6]) | Ki (Cathepsin B [7]) | Ki (Cathepsin B [8]) | Structure (SMILES)
Not Active | Not Active | Not Active | Not Active |  |  |  |  | Cc1ccc([N+](=O)[O-])c2cccnc12
Not Active | Not Active | Not Active | Not Active |  |  |  |  | O=[N+]([O-])c1ccc(-c2ccccc2)c2ncccc12
 |  |  |  | 333 µM | 333 µM | 224 µM | 224 µM | Cn1cccc1-c1ccc([N+](=O)[O-])c2cccnc12
Not Active | Not Active | Not Active | Not Active |  |  |  |  | O=[N+]([O-])c1ccc(-c2c(-c3ccc([N+](=O)[O-])c4cccnc34)oc3ccccc23)cc1
 |  |  |  | 185 µM | 185 µM | 121 µM | 121 µM | CN(CC#N)C(=O)c1cc([N+](=O)[O-])c2cccnc2c1O
Not Active | Not Active | Not Active | Not Active |  |  |  |  | O=[N+]([O-])c1ccc(O)c(CN2CCCCC2)c1
 |  |  |  | 271 µM | 271 µM | 168 µM | 168 µM | N#CCNC(=O)c1cc([N+](=O)[O-])ccc1O
 |  |  |  | 202 µM | 202 µM | 329 µM | 329 µM | Nc1ccc2c([N+](=O)[O-])ccc(O)c2n1
Not Active | Not Active | Not Active | Not Active |  |  |  |  | N#Cc1ccc(-c2ccc(-c3ccc([N+](=O)[O-])c4cccnc34)o2)cc1
Not Active | Not Active | Not Active | Not Active |  |  |  |  | O=[N+]([O-])c1ccc(-c2ccsc2)c2ncccc12
Not Active | Not Active | Not Active | Not Active |  |  |  |  | O=[N+]([O-])c1ccc(-c2ccco2)c2ncccc12
Not Active | Not Active | Not Active | Not Active |  |  |  |  | O=C(O)c1ccc2c([N+](=O)[O-])cc([N+](=O)[O-])c(O)c2n1
Not Active | Not Active | Not Active | Not Active |  |  |  |  | O=[N+]([O-])c1ccc(-c2cc3ccccc3o2)c2ncccc12
Not Active | Not Active | Not Active | Not Active |  |  |  |  | N#CCN(Cc1ccccc1)Cc1cc([N+](=O)[O-])ccc1O
Not Active | Not Active | Not Active | Not Active |  |  |  |  | CN(CC#N)Cc1ccc2c([N+](=O)[O-])ccc(O)c2n1
Not Active | Not Active | Not Active | Not Active |  |  |  |  | CC(=O)c1ccc(-c2ccc(-c3ccc([N+](=O)[O-])c4cccnc34)n2C)cc1
Not Active | Not Active | Not Active | Not Active |  |  |  |  | O=[N+]([O-])c1ccc(-c2ccc[nH]2)c2ncccc12
Not Active | Not Active | Not Active | Not Active |  |  |  |  | N#CC1(NCc2cc([N+](=O)[O-])ccc2O)CC1
Not Active | Not Active | Not Active | Not Active |  |  |  |  | O=C(c1cc([N+](=O)[O-])ccc1O)N1CCCCC1
